Experimental data: PubChem BioAssay
The source made the active and inactive calls.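 How the source made its calls, unless noted: active means viability at or under a set limit in both replicates, limit being median viability minus 3 SD (cut at about 48% in these data, passing the limit was not always enough); inconclusive means at or under the limit in just one replicate; inactive means at or above the limit in both replicates.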

Experiments:
[1] = Her2 expression decrease, cell viability multiplex – SKBR3 breast tumor cells, AlphaScreen, ATP viability, primary screen (AID 461;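 active means Her2 level under about 52% in both replicate screens, with viability over 70% of control, limit read from the data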;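 on Her2 level: lower value means less Her2 protein in the cells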;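 on viability: percent of carrier control wells set as 100% viability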); settings: SKBR3 Her2 protein level, 18-24 h, measured here: SKBR3 viability, ATP luminescence, at 10 µM
[2] = molecular target: Receptor tyrosine-protein kinase erbB-2 (Homo sapiens) (UniProt P04626); assay: as above; settings: 18-24 h, at 10 µM, stronger effect = lower value
[3] = reduced viability of SK-BR-3 breast cancer cells – cell-based, 24 h, human, pilot screen (AID 572;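 active means viability at or below 10% of carrier control in both of two separate runs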;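 further: compound exposure lasted between 18 and 24 h rather than exactly 24 h; 100% = carrier-treated control wells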); settings: SK-BR-3 viability, CellTiter-Glo luminescence, at 10 µM, stronger effect = lower value
[4] = HUVEC growth inhibition – cell-based, human, primary screen (AID 575;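 active means viability at or below 30% in both replicate assays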;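 further: 100% = median of untreated cell wells with 0.1% DMSO on each plate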); settings: HUVEC proliferation, CellTiter-Glo luminescence, 72 h; at 10 µM; stronger effect = lower value
Procedure, shortened: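 Test system – primary HUVEC, no more than 12 passages · Dosing – one dose, 10 µM final, 0.1% DMSO · Times – 72 h treatment at 37 °C · Measured by – ATP-based CellTiter-Glo luminescent read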

[5] = H69AR cell proliferation blockers – human, duplicate replicates, primary screen (AID 580); settings: H69AR lung tumor cells viability, ATP luminescence, 72 h; at 10 µM; stronger effect = lower value;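 further: 100% = mean luminescence of untreated wells and 0% = no signal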
[6] = MRP1 drug-resistance reversers in H69AR cells – cell-based, doxorubicin co-treatment, pilot screen (AID 601;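 active means viability loss from added drug above about 55%, and viability with drug at most 40%, in both replicates, limit read from the data, passing the limit was not always enough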); settings: CellTiter-Glo, 72 h, at 10 µM; for differential viability (reversal): stronger effect = higher value
[7] = yeast transport mutant growth inhibition pilot in 384-well plates, post-Golgi transport modulator project (AID 636; in the data active means inhibition above about 31%); settings: absorbance 615 nm, about 18 h, stronger effect = higher value
[8] = growth suppression of yeast trafficking mutant, preliminary HTS, modulators of trafficking downstream of Golgi apparatus project, 1536-format plate, OD 615 nm (AID 637; in the data active means inhibition above about 30%); settings: yeast transport mutant growth, absorbance 615 nm, 18 h; stronger effect = higher value
[9] = H69AR cells + 2 uM doxorubicin, measured here: viability with 2 uM doxorubicin, stronger effect = lower value
[10] = H69AR cells, compound alone cytotoxicity

Receptor tyrosine-protein kinase erbB-2 (Homo sapiens), sequence (P04626 whole entry, looked up): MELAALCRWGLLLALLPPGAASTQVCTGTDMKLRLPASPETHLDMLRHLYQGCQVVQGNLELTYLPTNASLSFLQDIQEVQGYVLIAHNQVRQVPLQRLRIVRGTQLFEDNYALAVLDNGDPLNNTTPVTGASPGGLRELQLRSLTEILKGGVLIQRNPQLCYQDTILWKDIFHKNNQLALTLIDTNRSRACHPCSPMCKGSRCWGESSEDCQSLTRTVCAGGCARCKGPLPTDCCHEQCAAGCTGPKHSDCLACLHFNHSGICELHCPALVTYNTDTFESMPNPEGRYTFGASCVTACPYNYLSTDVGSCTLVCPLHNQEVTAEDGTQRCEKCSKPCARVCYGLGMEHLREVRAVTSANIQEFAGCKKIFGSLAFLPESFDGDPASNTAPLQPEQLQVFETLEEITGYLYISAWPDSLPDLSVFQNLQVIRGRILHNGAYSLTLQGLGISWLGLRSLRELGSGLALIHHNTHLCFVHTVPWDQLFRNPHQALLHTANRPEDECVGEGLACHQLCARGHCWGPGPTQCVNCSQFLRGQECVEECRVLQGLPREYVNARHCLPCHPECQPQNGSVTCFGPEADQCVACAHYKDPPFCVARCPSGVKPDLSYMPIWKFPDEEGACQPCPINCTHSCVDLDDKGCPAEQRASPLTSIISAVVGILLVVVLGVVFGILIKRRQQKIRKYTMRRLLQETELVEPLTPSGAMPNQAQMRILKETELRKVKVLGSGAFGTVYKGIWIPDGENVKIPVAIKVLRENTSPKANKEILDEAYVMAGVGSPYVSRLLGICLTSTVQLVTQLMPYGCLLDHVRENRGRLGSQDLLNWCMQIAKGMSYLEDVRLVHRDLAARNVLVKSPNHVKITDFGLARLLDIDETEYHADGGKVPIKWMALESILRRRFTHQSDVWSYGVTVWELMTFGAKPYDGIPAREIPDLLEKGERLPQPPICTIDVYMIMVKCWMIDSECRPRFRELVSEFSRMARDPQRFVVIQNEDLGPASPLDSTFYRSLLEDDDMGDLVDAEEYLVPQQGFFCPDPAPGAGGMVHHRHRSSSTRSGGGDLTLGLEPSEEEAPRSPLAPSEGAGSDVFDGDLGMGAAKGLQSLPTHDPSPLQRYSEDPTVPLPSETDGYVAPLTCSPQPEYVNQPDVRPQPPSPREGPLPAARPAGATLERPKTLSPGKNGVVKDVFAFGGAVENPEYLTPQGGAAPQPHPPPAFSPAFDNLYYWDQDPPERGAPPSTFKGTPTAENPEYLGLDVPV

SMILES	viability [1]	Her2 level [2]	viability [3]	viability [4]	viability [5]	differential viability (reversal) ([6]; H69AR cells + 2 uM doxorubicin)	viability [6, 9]	viability [6, 10]	inhibition [7]	inhibition [8]
O=c1cc(COn2nnc3ccc(C(F)(F)F)cc32)nc2sccn12	89.5%	91.5% (inactive)	89.5% (inactive)	104% (inactive)	85.7% (inactive)	-19.7% (inactive)	105%	85.7%	-1.71% (inactive)	0.63% (inactive)
CCn1c(=O)cc(SCC(=O)N2CCN(C3CCCCC3)CC2)c2ccccc21	88.5%	77% (inactive)	88.5% (inactive)	79.2% (inactive)	83.5% (inactive)	7.01% (inactive)	76.5%	83.5%	-0.92% (inactive)	0.18% (inactive)
Cc1nc(-c2cnn(-c3ccccc3)c2)c2cc(C)oc2n1	74.5%	76% (inactive)	74.5% (inactive)	67.2% (inactive)	90.7% (inactive)	3.27% (inactive)	87.4%	90.7%	-2.11% (inactive)	3.28% (inactive)
O=C(c1cnsn1)N1CCN(c2ccccn2)CC1	122%	75% (inactive)	122% (inactive)	100% (inactive)	102% (inactive)	10.7% (inactive)	91.7%	102%	-0.66% (inactive)	-5.87% (inactive)
CCOC(=O)c1nnn(CC(=O)Nc2cccc(OC)c2)c1C(=O)OCC	92.5%	86.5% (inactive)	92.5% (inactive)	100% (inactive)	83.7% (inactive)	-2.59% (inactive)	86.3%	83.7%	-4.53% (inactive)	0.98% (inactive)
Cc1ccc(S(=O)(=O)n2nc(OC(=O)c3ccco3)cc2N)cc1	92.5%	106% (inactive)	92.5% (inactive)	96.4% (inactive)	88.8% (inactive)	4.73% (inactive)	84%	88.8%	-6.32% (inactive)	-1.45% (inactive)
CC(=O)NS(=O)(=O)c1ccc(NC(=O)c2ccccc2F)cc1	72%	95% (inactive)	72% (inactive)	87.3% (inactive)	99.4% (inactive)	3.83% (inactive)	95.5%	99.4%	0% (inactive)	2.33% (inactive)
COc1ccccc1NC(=O)CSc1nnnn1-c1ccc2c(c1)OCO2	92%	84% (inactive)	92% (inactive)	98.7% (inactive)	90.9% (inactive)	15.1% (inactive)	75.8%	90.9%	-4.11% (inactive)	0% (inactive)
COc1ccccc1OCC(=O)Nc1cccc(-c2nc3ccccc3o2)c1	104%	78.5% (inactive)	104% (inactive)	52.8% (inactive)	65.1% (inactive)	-14.2% (inactive)	79.3%	65.1%	-0.13% (inactive)	23% (inactive)
Cc1sc2ncnc(OCC(=O)N3CCN(S(=O)(=O)c4ccc(Cl)cc4)CC3)c2c1C	92.5%	86% (inactive)	92.5% (inactive)	89.2% (inactive)	84.8% (inactive)	0.87% (inactive)	84%	84.8%	0.53% (inactive)	-0.91% (inactive)
Cc1ccc(-c2nnn(CC(=O)N(Cc3cccs3)C(C(=O)NC(C)(C)C)c3ccc(C)o3)n2)o1 (stereo not given)	86.5%	96.5% (inactive)	86.5% (inactive)	93.4% (inactive)	79% (inactive)	3.37% (inactive)	75.7%	79%	-0.77% (inactive)	-5.67% (inactive)
O=S1(=O)CCC(NS(=O)(=O)/C=C/c2ccccc2)C1 (stereo not given)	110%	104% (inactive)	110% (inactive)	93.4% (inactive)	99.2% (inactive)	9.1% (inactive)	90.1%	99.2%	-6.22% (inactive)	-3.11% (inactive)
Cc1c(C(=O)OCC(C)(C)CN(C)C)oc2ccccc12	122%	95% (inactive)	122% (inactive)	101% (inactive)	92.4% (inactive)	8.07% (inactive)	84.3%	92.4%	-6.8% (inactive)	-4.6% (inactive)
COC(=O)CCC(=O)Nc1cccc(Cl)c1	118%	87% (inactive)	118% (inactive)	90.1% (inactive)	85.4% (inactive)	-5.69% (inactive)	91.1%	85.4%	-0.65% (inactive)	-2.54% (inactive)
CCOc1cc2[nH]c(=O)n(CCCCC(=O)N3CCCCCC3)c(=O)c2cc1OCC	90%	87.5% (inactive)	90% (inactive)	91.6% (inactive)	76.8% (inactive)	2.38% (inactive)	74.4%	76.8%	-3.29% (inactive)	-0.36% (inactive)
Cc1cc(NC(=O)CSc2nnc(COc3cccc(C)c3C)n2Cc2ccco2)no1	102%	94% (inactive)	102% (inactive)	97.5% (inactive)	104% (inactive)	19.5% (inactive)	85%	104%	-4.59% (inactive)	-0.79% (inactive)
